These results are taken from ChEMBL document CHEMBL3608234, “Synthesis and antiviral evaluation of a novel series of homoserine-based inhibitors of the hepatitis C virus NS3/4A serine protease” (Bioorg Med Chem Lett, 2015).

Data set [1] concerns Hepatitis C virus. Kind of data set: Antiviral activity against HCV Con1 infected in human GS4.1 cells containing HCV Con1 subgenomic replicon assessed as reduction in NS5A protein expression by ELISA method. In kind it is functional, cell-based, Hepacivirus hominis. The note with it: genotype 1b Con1. The procedure, abridged:
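Huh-7 cells carrying HCV Con1 subgenomic replicon (GS4.1); replication followed as NS5A protein expression by ELISA; EC50 from 50% inhibition versus concentration data fitted by four-parameter sigmoidal non-linear regression.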

A short description of data set [2]: Cytotoxicity against human GS4.1 cells assessed as induction of cell death. In kind it is cell-based. The method, boiled down:
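GS4.1 cells (Huh-7 with Con1 subgenomic replicon); CC50 taken as concentration giving 50% cell death, from death versus concentration data relative to blank control.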

A short description of data set [3]: Inhibition of full length HCV 1b Con1 NS3/4A protease using HiLyte Fluor 610 peptide substrate by biochemical FRET assay. Further details: species or system Hepatitis C virus (isolate Con1). The procedure, abridged: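 Fluorescence (FRET) protease assay on full-length genotype 1b Con1 HCV NS3/4A with HiLyte Fluor 610 peptide substrate; IC50 from percent inhibition versus concentration by four-parameter sigmoidal non-linear regression.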

A short description of data set [4]: Intrinsic clearance in rat liver microsomes incubated for 2 hrs. In kind it is ADME. The note with it: read-out: CLH. (Microsomes from liver hold many membrane-bound enzymes, among them those of drug oxidation.)
Data set [5] is described as follows: Intrinsic clearance in human liver microsomes incubated for 2 hrs. The format is ADME. The note with it: read-out: CLH.
Data set [6] in a line: Intrinsic clearance in dog liver microsomes incubated for 2 hrs. The note with it: read-out: CLH. The format is ADME, Canis lupus familiaris.
Data set [7] deals with Hepatocyte. Kind of data set: Clearance in rat cryopreserved hepatocytes incubated for 2 hrs. In kind it is ADME, cell-based.
The nature of data set [8]: Clearance in rat liver S9 fraction incubated for 2 hrs. The note with it: read-out: CLH. In kind it is ADME, subcellular. The method, boiled down: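 Rat liver S9 fraction incubation for 2 h; mean clearance from n = 2.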
Data set [9] in a line: Intrinsic clearance in Cynomologus monkey liver microsomes incubated for 2 hrs. The format is ADME, Macaca fascicularis. The note with it: cynomolgus monkey, read-out: CLH.

Broadly, the pEC50 is −log10 of the EC50, conventionally taken in molar units. A word on the CC50: it is the concentration at which the toxic effect on the cells reaches its halfway point. In general, pIC50 refers to the negative decadic logarithm of the IC50, by convention in mol/L.

pEC50, pIC50: −log10 of the molar value.

Consider `COc1ccc2c(OCC[C@@H]3NC(=O)N(C)CCCC/C=C\[C@@H]4C[C@@]4(C(=O)NS(=O)(=O)C4CC4)NC3=O)cc(-c3ccccc3)nc2c1`, for which the pEC50 in data set [1] is 5.09. Further, the CC50 in data set [2] was more than 30000 nM. In [3], this molecule gave a pIC50 of 7.70.

Take `COc1ccc2c(OCC[C@@H]3NC(=O)N(C)CCCCC/C=C\[C@@H]4C[C@@]4(C(=O)NS(=O)(=O)C4CC4)NC3=O)cc(-c3ccccc3)nc2c1`: the pEC50 in data set [1] was 4.84. Further, the CC50 in data set [2] turned out to be 53000 nM. The pIC50 in data set [3] is 7.39.

Take `COc1ccc2c(OCC[C@@H]3NC(=O)N(C)CCCC/C=C\[C@@H]4C[C@@]4(C(=O)NS(=O)(=O)C4(C)CC4)NC3=O)cc(-c3csc(NC(C)C)n3)nc2c1`: in data set [1], the pEC50 is 5.98. Also, in data set [2], the CC50 worked out at 37400 nM. Besides, in data set [3], the pIC50 is 8.92.

For `COc1ccc2c(OCC[C@@H]3NC(=O)N(C)CCCC/C=C\[C@@H]4C[C@@]4(C(=O)NS(=O)(=O)C4(C)CC4)NC3=O)cc(-c3nc(C(C)C)cs3)nc2c1`, the microsomal CLint in data set [4] worked out at 155 µL/min/mg. For the same molecule, in [1], the negative-log EC50 (pEC50) is 7.36. Besides, in [2], the CC50 came out at 6500 nM. For the same molecule, in data set [3], the pIC50 is 9.05.

Consider `COc1ccc2c(OCC[C@@H]3NC(=O)N(C)CCCC/C=C\[C@@H]4C[C@@]4(C(=O)NS(=O)(=O)C4CC4)NC3=O)cc(-c3nc(C(C)C)cs3)nc2c1F`, for which the pEC50 in data set [1] is 5.83. For the same molecule, the CC50 in data set [2] was more than 75000 nM. This molecule also showed a pIC50 in [3] of 8.02.

`COc1ccc2c(OCC[C@@H]3NC(=O)N(C)CCCC/C=C\[C@@H]4C[C@@]4(C(=O)NS(=O)(=O)C4(C)CC4)NC3=O)cc(-c3nc(C(C)C)cs3)nc2c1F`: in [1], the pEC50 was 6.26. Moreover, the CC50 in data set [2] was found to be 57100 nM. This molecule gave a pIC50 in data set [3] of 8.10.

For `COc1ccc2c(OCC[C@@H]3NC(=O)N(C)CCCC/C=C\[C@@H]4C[C@@]4(C(=O)NS(=O)(=O)C4CC4)NC3=O)cc(-c3nc(C(C)C)cs3)nc2c1Cl`, the microsomal CLint in [5] turned out to be 263 µL/min/mg; in data set [6], 25 µL/min/mg; in [4], 36.6 µL/min/mg; in [8] it was 8.9 µL/min/mg; in data set [9], 124 µL/min/mg. The same molecule yielded a CLH in data set [7] of 19.1 µL/min/mg. Also, the pEC50 in [1] was 7.12. In addition, the CC50 in data set [2] was 40400 nM. This molecule had a pIC50 in data set [3] of 8.77.

`COc1ccc2c(OCC[C@@H]3NC(=O)N(C)CCCC/C=C\[C@@H]4C[C@@]4(C(=O)NS(=O)(=O)C4(C)CC4)NC3=O)cc(-c3nc(C(C)C)cs3)nc2c1Br`: the microsomal CLint in data set [4] was found to be 16.5 µL/min/mg. Also, the pEC50 in data set [1] was 7.69. Also, the CC50 in data set [2] came to 28300 nM. The same molecule gave a pIC50 in data set [3] of 9.22.

As for `COc1ccc2c(OCC[C@@H]3NC(=O)N(C)CCCC/C=C\[C@@H]4C[C@@]4(C(=O)NS(=O)(=O)C4(C)CC4)NC3=O)cc(-c3nc(C(C)C)cs3)nc2c1C`, the microsomal CLint in data set [4] was found to be 9.3 µL/min/mg. Further, the pEC50 in [1] was 7.07. Besides, in [2], the CC50 stood at 31900 nM. The pIC50 in data set [3] was 8.64.

Consider `COc1ccc2c(OCC[C@@H]3NC(=O)N(C)CCCC/C=C\[C@@H]4C[C@@]4(C(=O)NS(=O)(=O)C4(C)CC4)NC3=O)cc(-n3ccc(C(C)C)n3)nc2c1C`, for which the microsomal CLint in data set [4] is 21 µL/min/mg. Further, the pEC50 in data set [1] is 7.30. Besides, in [2], the CC50 is 25600 nM. Also, the pIC50 in data set [3] is 8.70.

As to `COc1ccc2c(OCC[C@@H]3NC(=O)N(C)CCCC/C=C\[C@@H]4C[C@@]4(C(=O)NS(=O)(=O)C4(C)CC4)NC3=O)cc(-n3ccc(C(C)C)n3)nc2c1Cl`, in data set [1], the pEC50 is 7.36. In addition, the CC50 in data set [2] worked out at 31000 nM. The molecule further showed a pIC50 in [3] of 8.96.

As to `CCn1cc(-c2cc(OCC[C@@H]3NC(=O)N(C)CCCC/C=C\[C@@H]4C[C@@]4(C(=O)NS(=O)(=O)C4(C)CC4)NC3=O)c3ccc(OC)c(C)c3n2)cn1`, the negative-log EC50 (pEC50) in data set [1] was 6.31. Also, in data set [2], the CC50 stood at 36700 nM. For the same molecule, the pIC50 in [3] is 8.52.

Take `CCCn1cc(-c2cc(OCC[C@@H]3NC(=O)N(C)CCCC/C=C\[C@@H]4C[C@@]4(C(=O)NS(=O)(=O)C4(C)CC4)NC3=O)c3ccc(OC)c(C)c3n2)cn1`: in data set [1], the pEC50 is 6.84. Also, the CC50 in [2] stood at 62300 nM. Also, in data set [3], the pIC50 was 8.85.

As to `COc1ccc2c(OCC[C@@H]3NC(=O)N(C)CCCC/C=C\[C@@H]4C[C@@]4(C(=O)NS(=O)(=O)C4(C)CC4)NC3=O)cc(-c3cc(C(F)(F)F)nn3C)nc2c1C`, in data set [1], the pEC50 is 6.36. Further, the CC50 in data set [2] amounted to 34500 nM. Besides, the pIC50 in [3] is 9.00.

Take `COc1ccc2c(OCC[C@@H]3NC(=O)N(C)CCCC/C=C\[C@@H]4C[C@@]4(C(=O)NS(=O)(=O)C4(C)CC4)NC3=O)cc(-n3ccc(C(F)(F)F)n3)nc2c1C`: the microsomal CLint in data set [4] was 14.4 µL/min/mg. Also, in data set [1], the pEC50 was 7.46. Also, in data set [2], the CC50 came to 45800 nM. In addition, the pIC50 in [3] was 8.74.

For `COc1ccc2c(OCC[C@@H]3NC(=O)N(C)CCCC/C=C\[C@@H]4C[C@@]4(C(=O)NS(=O)(=O)C4(C)CC4)NC3=O)cc(-n3ccc(C(F)(F)F)n3)nc2c1Cl`, the pEC50 in data set [1] was 7.82. In addition, the CC50 in data set [2] turned out to be 48800 nM. In data set [3], this molecule had a negative logarithm of the IC50 (pIC50) of 8.96.

For `COc1ccc2c(OCC[C@@H]3NC(=O)N(C)CCCC/C=C\[C@@H]4C[C@@]4(C(=O)NS(=O)(=O)C4(F)CC4)NC3=O)cc(-c3nc(C(C)C)cs3)nc2c1Cl`, the pEC50 in data set [1] is 6.82. The CC50 in data set [2] worked out at 51400 nM. In data set [3], this molecule gave a pIC50 of 8.57.

For `CCC1(S(=O)(=O)NC(=O)[C@@]23C[C@H]2/C=C\CCCCN(C)C(=O)N[C@@H](CCOc2cc(-c4nc(C(C)C)cs4)nc4c(Cl)c(OC)ccc24)C(=O)N3)CC1`, the pEC50 in data set [1] is 7.05. In data set [2], the CC50 was found to be 49300 nM. In addition, the pIC50 in data set [3] was 8.48.

Take `COc1ccc2c(OCC[C@@H]3NC(=O)N(C)CCCC/C=C\[C@@H]4C[C@@]4(C(=O)NS(=O)(=O)C4(C#N)CC4)NC3=O)cc(-c3nc(C(C)C)cs3)nc2c1Cl`: the pEC50 in [1] was less than 6.12. In [2], the CC50 was more than 75000 nM. For the same molecule, the pIC50 in [3] is 7.84.

For the molecule `C#CC1(S(=O)(=O)NC(=O)[C@@]23C[C@H]2/C=C\CCCCN(C)C(=O)N[C@@H](CCOc2cc(-c4nc(C(C)C)cs4)nc4c(Cl)c(OC)ccc24)C(=O)N3)CC1`, the pEC50 in [1] is 7.54. Moreover, the CC50 in data set [2] worked out at 26300 nM. In data set [3], this molecule had a pIC50 of 9.15.

Turning to `COc1ccc2c(OCC[C@@H]3NC(=O)N(C)CCCC/C=C\[C@@H]4C[C@@]4(C(=O)NS(=O)(=O)N(C)C)NC3=O)cc(-c3nc(C(C)C)cs3)nc2c1Cl`, the pEC50 in data set [1] is 7.07. The CC50 in data set [2] is 47800 nM. The pIC50 in data set [3] is 8.68.

Take `COc1ccc2c(OCC[C@@H]3NC(=O)N(C)CCCC/C=C\[C@@H]4C[C@@]4(C(=O)NS(=O)(=O)N4CCC(F)(F)C4)NC3=O)cc(-c3nc(C(C)C)cs3)nc2c1Cl`: the pEC50 in [1] was less than 6.12. For the same molecule, the CC50 in [2] stood at 37600 nM. The molecule further showed a pIC50 in [3] of 6.78.

In the case of `COc1ccc2c(OCC[C@@H]3NC(=O)N(C)CCCC/C=C\[C@@H]4C[C@@]4(C(=O)NS(=O)(=O)N4CCOCC4)NC3=O)cc(-c3nc(C(C)C)cs3)nc2c1Cl`, in [1], the pEC50 was less than 6.12. Moreover, the CC50 in [2] is 26400 nM. Further, in data set [3], the pIC50 is 6.82.

As to `COc1ccc2c(OCC[C@@H]3NC(=O)N(C)CCCC/C=C\[C@@H]4C[C@@]4(C(=O)NS(=O)(=O)N4CCC[C@H]4C#N)NC3=O)cc(-c3nc(C(C)C)cs3)nc2c1Cl`, the pEC50 in data set [1] was less than 6.12. Besides, in data set [2], the CC50 turned out to be 28300 nM. The molecule also showed a pIC50 in data set [3] of 6.58.

As for `C#C[C@@H]1CCCN1S(=O)(=O)NC(=O)[C@@]12C[C@H]1/C=C\CCCCN(C)C(=O)N[C@@H](CCOc1cc(-c3nc(C(C)C)cs3)nc3c(Cl)c(OC)ccc13)C(=O)N2`, the pEC50 in data set [1] was less than 6.12. In addition, the CC50 in data set [2] is 21200 nM. This molecule also showed a pIC50 in data set [3] of 7.47.

As for `COc1ccc2c(O[C@@H]3C[C@H]4C(=O)N[C@]5(C(=O)O)C[C@H]5/C=C\CCCCC[C@H](NC(=O)OC5CCCC5)C(=O)N4C3)cc(-c3csc(NC(C)C)n3)nc2c1` [CILUPREVIR], the pEC50 in [1] is 8.55. Besides, the CC50 in data set [2] is 21000 nM. Also, the negative logarithm of the IC50 (pIC50) in data set [3] was 9.05.
